Measurements reported in ChEMBL document CHEMBL1777788, “Synthesis and in vitro antimicrobial activities of new (cyano-NNO-azoxy)pyrazole derivatives” (2011).
≈ marks a conversion by molar mass, not a printed value.

Experiments:
[1] = test system: Candida parapsilosis; assay: Antimicrobial activity against Candida parapsilosis isolate 26 after 48 hrs by microdilution broth method; type: functional; details: Lodderomyces parapsilosis, isolate 26, 48 h
Summary of the method: (§1)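 Yeasts were grown overnight on Sabouraud dextrose agar at 35°C, suspended in water, and adjusted at 530 nm to McFarland 0.5 (approximately 1-5 x 10^6 CFU/ml). They were then diluted 1:100 and 1:20 in RPMI 1640 with 0.165 M MOPS and 2% glucose. Compound in DMSO was tested at ten concentrations, 0.25–256 mg/L, with incubation at 35°C. At 48 h, MIC was read spectrophotometrically as 50% turbidity reduction versus growth control.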

[2] = test system: Candida parapsilosis; assay: Antimicrobial activity against Candida parapsilosis isolate 39 after 48 hrs by microdilution broth method; type: functional; details: Lodderomyces parapsilosis, isolate 39, 48 h
Summary of the method: (§2)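 Yeasts grown overnight on Sabouraud dextrose agar at 35°C, suspended in sterile water, and adjusted to McFarland 0.5 at 530 nm (about 1-5 x 10^6 CFU/ml), then diluted 1:100 and 1:20 in RPMI 1640 with 0.165 M MOPS and 2% glucose. Compound in DMSO tested at ten concentrations, 0.25-256 mg/L, at 35°C. MIC read spectrophotometrically at 48 h as 50% turbidity reduction versus growth control.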

[3] = test system: Cryptococcus deneoformans; assay: Antimicrobial activity against Cryptococcus neoformans var. neoformans isolate 25 after 48 hrs by microdilution broth method; type: functional; details: isolate 25, 48 h; summary of the method: as §1
[4] = test system: Candida parapsilosis; assay: Antimicrobial activity against Candida parapsilosis ATCC 22019 after 48 hrs by microdilution broth method; type: functional; details: Lodderomyces parapsilosis, ATCC 22019, 48 h; summary of the method: as §1
[5] = test system: Candida tropicalis; assay: Antimicrobial activity against Candida tropicalis isolate 11 after 48 hrs by microdilution broth method; type: functional; details: isolate 11, 48 h; summary of the method: as §1
[6] = test system: Candida parapsilosis; assay: Antimicrobial activity against Candida parapsilosis isolate 19 after 48 hrs by microdilution broth method; type: functional; details: Lodderomyces parapsilosis, isolate 19, 48 h; summary of the method: as §1
[7] = test system: Candida tropicalis; assay: Antimicrobial activity against Candida tropicalis isolate 33 after 48 hrs by microdilution broth method; type: functional; details: isolate 33, 48 h; summary of the method: as §1
[8] = test system: Cryptococcus deneoformans; assay: Antimicrobial activity against Cryptococcus neoformans var. neoformans isolate 14 after 48 hrs by microdilution broth method; type: functional; details: isolate 14, 48 h; summary of the method: as §1
[9] = test system: Pichia kudriavzevii; assay: Antimicrobial activity against Candida krusei isolate 48 after 48 hrs by microdilution broth method; type: functional
[10] = test system: Nakaseomyces glabratus; assay: Antimicrobial activity against Candida glabrata isolate 32 after 48 hrs by microdilution broth method; type: functional; details: isolate 32, 48 h; summary of the method: as §1
[11] = test system: Nakaseomyces glabratus; assay: Antimicrobial activity against Candida glabrata isolate 46 after 48 hrs by microdilution broth method; type: functional; summary of the method: as §1
[12] = test system: Cryptococcus deneoformans; assay: Antimicrobial activity against Cryptococcus neoformans var. neoformans isolate 27 after 48 hrs by microdilution broth method; type: functional; details: isolate 27, 48 h; summary of the method: as §1
[13] = test system: Pichia kudriavzevii; assay: Antimicrobial activity against Candida krusei isolate 43 after 48 hrs by microdilution broth method; type: functional
[14] = test system: Pichia kudriavzevii; assay: Antimicrobial activity against Candida krusei isolate 31 after 48 hrs by microdilution broth method; type: functional; details: isolate 31, 48 h; summary of the method: as §1
[15] = test system: Candida tropicalis; assay: Antimicrobial activity against Candida tropicalis isolate 22 after 48 hrs by microdilution broth method; type: functional; details: isolate 22, 48 h; summary of the method: as §1
[16] = test system: Candida albicans; assay: Antimicrobial activity against Candida albicans isolate 48 after 48 hrs by microdilution broth method; type: functional; details: isolate 48, 48 h; summary of the method: as §1
[17] = test system: Candida albicans; assay: Antimicrobial activity against Candida albicans isolate 31 after 48 hrs by microdilution broth method; type: functional; details: isolate 31, 48 h; summary of the method: as §1
[18] = test system: Pichia kudriavzevii; assay: Antimicrobial activity against Candida krusei ATCC 6258 after 48 hrs by microdilution broth method; type: functional; details: ATCC 6258, 48 h
[19] = test system: Candida albicans; assay: Antimicrobial activity against Candida albicans ATCC 90028 after 48 hrs by microdilution broth method; type: functional; details: ATCC 90028, 48 h; summary of the method: as §2
[20] = test system: Candida tropicalis; assay: Antimicrobial activity against Candida tropicalis isolate 15 after 48 hrs by microdilution broth method; type: functional; details: isolate 15, 48 h; summary of the method: as §1
[21] = test system: Cryptococcus deneoformans; assay: Antimicrobial activity against Cryptococcus neoformans var. neoformans isolate 30 after 48 hrs by microdilution broth method; type: functional; details: isolate 30, 48 h; summary of the method: as §1
[22] = test system: Nakaseomyces glabratus; assay: Antimicrobial activity against Candida glabrata isolate 49 after 48 hrs by microdilution broth method; type: functional; summary of the method: as §1
[23] = test system: Candida albicans; assay: Antimicrobial activity against Candida albicans isolate 47 after 48 hrs by microdilution broth method; type: functional; details: isolate 47, 48 h; summary of the method: as §1
[24] = test system: Nakaseomyces glabratus; assay: Antimicrobial activity against Candida glabrata isolate 30 after 48 hrs by microdilution broth method; type: functional; summary of the method: as §1
[25] = test system: Candida parapsilosis; assay: Antimicrobial activity against Candida parapsilosis isolate 44 after 48 hrs by microdilution broth method; type: functional; details: Lodderomyces parapsilosis, isolate 44, 48 h; summary of the method: as §1
[26] = test system: Candida albicans; assay: Antimicrobial activity against Candida albicans isolate 41 after 48 hrs by microdilution broth method; type: functional; details: isolate 41, 48 h; summary of the method: as §1
[27] = test system: Escherichia coli; assay: Antimicrobial activity against Escherichia coli isolate after 24 hrs by microdilution broth method
[28] = test system: Pseudomonas aeruginosa; assay: Antimicrobial activity against Pseudomonas aeruginosa isolate 2 after 24 hrs by microdilution broth method; details: isolate 2, 24 h
[29] = test system: Proteus mirabilis; assay: Antimicrobial activity against Proteus mirabilis isolate after 24 hrs by microdilution broth method
[30] = test system: Staphylococcus aureus; assay: Antimicrobial activity against methicillin-susceptible Staphylococcus aureus isolate after 24 hrs by microdilution broth method
[31] = test system: Pseudomonas aeruginosa; assay: Antimicrobial activity against Pseudomonas aeruginosa isolate 1 after 24 hrs by microdilution broth method; details: isolate 1, 24 h

Row | Compound | MIC [1] [mg/L] | MIC [2] [mg/L] | MIC [3] [mg/L] | MIC [4] [mg/L] | MIC [5] [mg/L] | MIC [6] [mg/L] | MIC [7] [mg/L] | MIC [8] [mg/L] | MIC [9] [mg/L] | MIC [10] [mg/L] | MIC [11] [mg/L] | MIC [12] [mg/L] | MIC [13] [mg/L] | MIC [14] [mg/L] | MIC [15] [mg/L] | MIC [16] [mg/L] | MIC [17] [mg/L] | MIC [21] [mg/L] | MIC [22] [mg/L] | MIC [23] [mg/L] | also measured
1 | Cc1ccc(S(=O)(=O)/N=[N+](\[O-])c2c(-c3cccs3)nn(C)c2C)cc1 | > 128 | > 128 | 128 (≈ 340 µM) | > 128 | > 128 | > 128 | > 128 | 64 (≈ 170 µM) | > 128 | > 128 | > 128 | 64 (≈ 170 µM) | > 128 | > 128 | > 128 | > 128 | > 128 | 128 (≈ 340 µM) | > 128 | > 128 | MIC [18]: > 128 mg/L; MIC [19]: > 128 mg/L; MIC [20]: > 128 mg/L; MIC [24]: > 128 mg/L
2 | C[C@@H]1[C@H](O)[C@@H](C)/C=C/C=C/C=C/C=C/C=C/C=C/C=C/[C@H](O[C@@H]2O[C@H](C)[C@@H](O)[C@H](N)[C@@H]2O)C[C@@H]2O[C@](O)(C[C@@H](O)C[C@@H](O)[C@H](O)CC[C@@H](O)C[C@@H](O)CC(=O)O[C@H]1C)C[C@H](O)[C@H]2C(=O)O [AMPHOTERICIN B] | 0.5 (≈ 0.541 µM) | 0.5 (≈ 0.541 µM) | 0.5 (≈ 0.541 µM) | 1 (≈ 1.08 µM) | 1 (≈ 1.08 µM) | 0.5 (≈ 0.541 µM) | 1 (≈ 1.08 µM) | 0.25 (≈ 0.271 µM) |  | 0.5 (≈ 0.541 µM) | 1 (≈ 1.08 µM) | 0.12 (≈ 0.13 µM) |  | 0.5 (≈ 0.541 µM) | 0.5 (≈ 0.541 µM) | 0.5 (≈ 0.541 µM) | 0.5 (≈ 0.541 µM) | 0.5 (≈ 0.541 µM) | 0.5 (≈ 0.541 µM) | 1 (≈ 1.08 µM) | MIC [25]: 0.5 mg/L (≈ 0.541 µM); MIC [26]: 0.5 mg/L (≈ 0.541 µM); MIC [19]: 0.5 mg/L (≈ 0.541 µM); MIC [20]: 1 mg/L (≈ 1.08 µM)
3 | C[C@@H](c1ncncc1F)[C@](O)(Cn1cncn1)c1ccc(F)cc1F [VORICONAZOLE] | < 0.008 | 0.016 (≈ 0.0458 µM) | 0.016 (≈ 0.0458 µM) | 0.06 (≈ 0.172 µM) | 0.12 (≈ 0.344 µM) | 0.008 (≈ 0.0229 µM) | < 0.008 | < 0.008 | 0.25 (≈ 0.716 µM) | 4 (≈ 11.5 µM) | 0.25 (≈ 0.716 µM) | 0.016 (≈ 0.0458 µM) | 0.5 (≈ 1.43 µM) | 0.12 (≈ 0.344 µM) | 0.06 (≈ 0.172 µM) | < 0.008 | < 0.008 | 0.016 (≈ 0.0458 µM) | 0.12 (≈ 0.344 µM) | 0.008 (≈ 0.0229 µM) | MIC [25]: 0.016 mg/L (≈ 0.0458 µM); MIC [26]: < 0.008 mg/L; MIC [18]: 0.25 mg/L (≈ 0.716 µM); MIC [19]: 0.008 mg/L (≈ 0.0229 µM); MIC [20]: 0.06 mg/L (≈ 0.172 µM); MIC [24]: 0.25 mg/L (≈ 0.716 µM)
4 | CC[C@@H]([C@H](C)O)n1ncn(-c2ccc(N3CCN(c4ccc(OC[C@@H]5CO[C@@](Cn6cncn6)(c6ccc(F)cc6F)C5)cc4)CC3)cc2)c1=O [POSACONAZOLE] | 0.03 (≈ 0.0428 µM) | 0.06 (≈ 0.0856 µM) | 0.06 (≈ 0.0856 µM) | 0.12 (≈ 0.171 µM) | 0.12 (≈ 0.171 µM) | 0.03 (≈ 0.0428 µM) | 0.12 (≈ 0.171 µM) | 0.03 (≈ 0.0428 µM) | 0.25 (≈ 0.357 µM) | > 8 | 1 (≈ 1.43 µM) | 0.06 (≈ 0.0856 µM) | 0.5 (≈ 0.713 µM) | 0.25 (≈ 0.357 µM) | 0.25 (≈ 0.357 µM) | 0.008 (≈ 0.0114 µM) | 0.008 (≈ 0.0114 µM) | 0.12 (≈ 0.171 µM) | 0.25 (≈ 0.357 µM) | 0.016 (≈ 0.0228 µM) | MIC [25]: 0.03 mg/L (≈ 0.0428 µM); MIC [26]: 0.016 mg/L (≈ 0.0228 µM); MIC [18]: 0.25 mg/L (≈ 0.357 µM); MIC [19]: 0.008 mg/L (≈ 0.0114 µM); MIC [20]: 0.25 mg/L (≈ 0.357 µM); MIC [24]: 0.5 mg/L (≈ 0.713 µM)
5 | Cc1cc(-c2c(/[N+]([O-])=N/C#N)c(C)nn2C)no1 | 128 (≈ 520 µM) |  | 8 (≈ 32.5 µM) | > 128 | 128 (≈ 520 µM) | > 128 | > 128 | 8 (≈ 32.5 µM) | 32 (≈ 130 µM) | 16 (≈ 65 µM) | 128 (≈ 520 µM) | 8 (≈ 32.5 µM) | 32 (≈ 130 µM) | 32 (≈ 130 µM) | > 128 | 128 (≈ 520 µM) | 32 (≈ 130 µM) | 8 (≈ 32.5 µM) | 64 (≈ 260 µM) | 128 (≈ 520 µM) | MIC [27]: > 128 mg/L; MIC [28]: > 128 mg/L; MIC [25]: 128 mg/L (≈ 520 µM); MIC [29]: > 128 mg/L; MIC [30]: > 128 mg/L; MIC [26]: 32 mg/L (≈ 130 µM); MIC [31]: > 128 mg/L; MIC [18]: 16 mg/L (≈ 65 µM); MIC [24]: 128 mg/L (≈ 520 µM)
